# pIC50: −log10 of the molar value. Activity calls are given as the source filed them. No cut-off for these calls is given here.
# Assays:
# [1] = system: A549; test: Antiproliferative activity against human A549 cells assessed as inhibition of cell growth measured after 72 hrs in presence of N-(4-(2-Hexylhydrazine-1-carbonyl)benzyl)acetamide by MTS assay; type: functional, cell-based; settings: A549, 72 h
# [2] = system: HCT-116; test: Induction of apoptosis in human HCT-116 cells assessed as viable cells at 10 uM measured after 48 hrs in presence of N-(4-(2-Hexylhydrazine-1-carbonyl)benzyl)acetamide by AnnexinV/FITC and PI staining based flow cytometry analysis (reference value: 91.3%); type: functional; settings: read-out: Activity
# [3] = system: THP-1; test: Antiproliferative activity against human THP-1 cells assessed as inhibition of cell growth measured after 72 hrs in presence of N-(4-(2-Hexylhydrazine-1-carbonyl)benzyl)acetamide by MTS assay; type: functional, cell-based; settings: THP-1, 72 h
# [4] = system: Jurkat; test: Antiproliferative activity against human Jurkat cells assessed as inhibition of cell growth measured after 72 hrs in presence of N-(4-(2-Hexylhydrazine-1-carbonyl)benzyl)acetamide by MTS assay; type: functional, cell-based
# [5] = system: HCT-116; test: Antiproliferative activity against human HCT-116 cells assessed as inhibition of cell growth measured after 72 hrs in presence of N-(4-(2-Hexylhydrazine-1-carbonyl)benzyl)acetamide by MTS assay; type: functional, cell-based; settings: HCT-116, 72 h
# [6] = system: HCT-116; test: Induction of apoptosis in human HCT-116 cells assessed as necrotic cells at 10 uM measured after 48 hrs in presence of N-(4-(2-Hexylhydrazine-1-carbonyl)benzyl)acetamide by AnnexinV/FITC and PI staining based flow cytometry analysis (reference value: […]); type: functional
# [7] = system: HCT-116; test: Induction of apoptosis in human HCT-116 cells assessed as early apoptotic cells at 10 uM measured after 48 hrs in presence of N-(4-(2-Hexylhydrazine-1-carbonyl)benzyl)acetamide by AnnexinV/FITC and PI staining based flow cytometry analysis (reference value: 5.39%); type: functional
# [8] = system: HCT-116; test: Induction of apoptosis in human HCT-116 cells assessed as increase in caspase 3/7 activity at 5 uM incubated for 48 hrs in presence of N-(4-(2-Hexylhydrazine-1-carbonyl)benzyl)acetamide; type: functional, cell-based
# [9] = system: Jurkat; test: Induction of apoptosis in human Jurkat cells assessed as increase in caspase 3/7 activity at 5 uM incubated for 48 hrs in presence of N-(4-(2-Hexylhydrazine-1-carbonyl)benzyl)acetamide; type: functional, cell-based
# [10] = system: HCT-116; test: Induction of apoptosis in human HCT-116 cells assessed as late apoptotic cells at 10 uM measured after 48 hrs in presence of N-(4-(2-Hexylhydrazine-1-carbonyl)benzyl)acetamide by AnnexinV/FITC and PI staining based flow cytometry analysis (reference value: 1.96%); type: functional
# [11] = system: THP-1; test: cells; settings: Homo sapiens, THP-1, 72 h
# [12] = system: HCT-116; test: Induction of apoptosis in human HCT-116 cells assessed as increase in caspase 3/7 activity at 5 uM incubated for 48 hrs; type: functional, cell-based
# [13] = system: Jurkat; test: Upregulation of Ac-HH3 level in human Jurkat cells at 0.004 to 0.33 uM incubated for 6 hrs by Western blot analysis; type: functional, cell-based; settings: dose 0.004-0.33 µM
# In short: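 Jurkat cells were exposed to the compound for 6 h. Ac-SMC3, Ac-HH3, Ac-tubulin and HDAC8 were probed by Western blot with GAPDH as loading control. Ac-HH3 bands were quantified by densitometry and normalized to the DMSO-treated group. Values are mean ± SEM of two independent experiments, compared with DMSO by one-way ANOVA.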
# [14] = system: Jurkat; test: Upregulation of AcHH3 level on human Jurkat cells at 1 to 10 uM measured after 48 hrs by Western blot analysis; type: functional, cell-based; settings: dose 1-10 µM
# [15] = system: Jurkat; test: Induction of apoptosis in human Jurkat cells assessed as increase in caspase 3/7 activity at 5 uM incubated for 48 hrs; type: functional, cell-based
# [16] = system: Jurkat; test: Upregulation of AcHH4 level on human Jurkat cells at 1 to 10 uM measured after 48 hrs by Western blot analysis; type: functional, cell-based; settings: dose 1-10 µM
# [17] = system: Jurkat; test: Upregulation of Ac-tubulin level in human Jurkat cells at 1 uM measured after 6 hrs by Western blot analysis; type: functional, cell-based
# In short: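 Jurkat cells were treated for 6 h at the indicated concentrations. Acetylated tubulin was probed by Western blot, with GAPDH as loading control.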
# [18] = system: Jurkat; test: Upregulation of Ac-SMC3 level in human Jurkat cells at 1 uM measured after 6 hrs by Western blot analysis; type: functional, cell-based
# In short: (§1)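 Jurkat cells exposed to the indicated compound concentrations for 6 h. Ac-SMC3 and Ac-HH3 were detected by Western blot with GAPDH as loading control. Bands were quantified by densitometry and normalized to the DMSO-treated group. Data are mean ± SEM of two independent experiments, compared with DMSO by one-way ANOVA.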
# [19] = system: Jurkat; test: Upregulation of Ac-HH3 level in human Jurkat cells at 1 uM measured after 6 hrs by Western blot analysis; type: functional, cell-based; in short: as §1
# [20] = system: Jurkat; test: Upregulation of Ac-HH3 level in human Jurkat cells at 3.7 to […] uM incubated for 6 hrs by Western blot analysis; type: functional, cell-based; settings: dose 3.7-33.3 µM
# [21] = system: HCT-116; test: Induction of apoptosis in human HCT-116 cells assessed as early apoptotic cells at 10 uM measured after 48 hrs in presence of tert-butyl 2-(4-(4-((2,6-dioxopiperidin-3-yl)amino)phenyl)piperidin-1-yl)acetate by AnnexinV/FITC and PI staining based flow cytometry analysis (reference value: 5.39%); type: functional
# [22] = system: Jurkat; test: Effect on AcHH3 level on human Jurkat cells at 10 uM measured after 48 hrs by Western blot analysis; type: functional, cell-based
# [23] = system: Jurkat; test: Effect on AcHH4 level on human Jurkat cells at 10 uM measured after 48 hrs by Western blot analysis; type: functional, cell-based
# [24] = system: Jurkat; test: Upregulation of Ac-SMC3 level in human Jurkat cells at high concentration incubated for 6 hrs by Western blot analysis; type: functional, cell-based; in short: as §1
# [25] = system: Jurkat; test: Induction of apoptosis in human Jurkat cells assessed as increase in caspase 3/7 activity at 5 uM incubated for 48 hrs in presence of tert-butyl 2-(4-(4-((2,6-dioxopiperidin-3-yl)amino)phenyl)piperidin-1-yl)acetate; type: functional, cell-based
# [26] = system: Jurkat; test: Upregulation of Ac-HH3 level in human Jurkat cells at high concentration incubated for 6 hrs by Western blot analysis; type: functional, cell-based; in short: as §1
# [27] = system: HCT-116; test: Induction of apoptosis in human HCT-116 cells assessed as necrotic cells at 10 uM measured after 48 hrs in presence of tert-butyl 2-(4-(4-((2,6-dioxopiperidin-3-yl)amino)phenyl)piperidin-1-yl)acetate by AnnexinV/FITC and PI staining based flow cytometry analysis (reference value: […]); type: functional
# [28] = system: HCT-116; test: Induction of apoptosis in human HCT-116 cells assessed as viable cells at 10 uM measured after 48 hrs in presence of tert-butyl 2-(4-(4-((2,6-dioxopiperidin-3-yl)amino)phenyl)piperidin-1-yl)acetate by AnnexinV/FITC and PI staining based flow cytometry analysis (reference value: 91.3%); type: functional; settings: read-out: Activity
# [29] = system: HCT-116; test: Induction of apoptosis in human HCT-116 cells assessed as late apoptotic cells at 10 uM measured after 48 hrs in presence of tert-butyl 2-(4-(4-((2,6-dioxopiperidin-3-yl)amino)phenyl)piperidin-1-yl)acetate by AnnexinV/FITC and PI staining based flow cytometry analysis (reference value: 1.96%); type: functional
# [30] = target: Protein cereblon/Histone deacetylase 8 (Homo sapiens) (UniProt Q9BY41+Q96SW2); test: PROTAC activity at CRBN/HDAC8 in human Jurkat cells assessed as induction of HDAC8 degradation at 10 uM measured after 48 hrs by Western blot analysis; type: cell-based
# Protein cereblon/Histone deacetylase 8 (Homo sapiens), sequence (Q96SW2 whole entry, looked up): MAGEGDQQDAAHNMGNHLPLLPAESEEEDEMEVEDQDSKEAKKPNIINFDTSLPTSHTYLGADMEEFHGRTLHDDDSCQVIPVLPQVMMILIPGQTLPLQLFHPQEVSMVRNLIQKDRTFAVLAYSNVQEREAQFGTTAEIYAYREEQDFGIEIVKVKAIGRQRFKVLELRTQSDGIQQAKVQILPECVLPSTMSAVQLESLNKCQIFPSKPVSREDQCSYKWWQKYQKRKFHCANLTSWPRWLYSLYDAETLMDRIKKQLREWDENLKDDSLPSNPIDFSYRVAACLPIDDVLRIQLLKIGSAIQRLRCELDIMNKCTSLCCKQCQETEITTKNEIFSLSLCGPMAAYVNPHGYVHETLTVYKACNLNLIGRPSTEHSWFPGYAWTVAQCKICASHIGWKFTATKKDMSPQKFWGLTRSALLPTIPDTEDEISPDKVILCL
# Protein cereblon/Histone deacetylase 8 (Homo sapiens), sequence (Q9BY41 whole entry, looked up): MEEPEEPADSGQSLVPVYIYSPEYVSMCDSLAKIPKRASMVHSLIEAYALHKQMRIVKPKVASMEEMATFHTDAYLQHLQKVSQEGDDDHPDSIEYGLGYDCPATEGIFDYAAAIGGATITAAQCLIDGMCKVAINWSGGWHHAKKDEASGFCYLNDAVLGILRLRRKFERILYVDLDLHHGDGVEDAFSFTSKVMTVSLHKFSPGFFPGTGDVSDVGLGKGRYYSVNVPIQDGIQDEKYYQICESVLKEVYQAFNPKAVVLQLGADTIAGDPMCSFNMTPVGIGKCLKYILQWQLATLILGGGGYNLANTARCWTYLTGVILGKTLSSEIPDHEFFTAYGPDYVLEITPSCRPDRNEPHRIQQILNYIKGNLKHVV
# [31] = system: HCT-116; test: Induction of apoptosis in human HCT-116 cells assessed as increase in caspase 3/7 activity at 5 uM incubated for 48 hrs in presence of tert-butyl 2-(4-(4-((2,6-dioxopiperidin-3-yl)amino)phenyl)piperidin-1-yl)acetate; type: functional, cell-based
# [32] = system: THP-1; test: Upregulation of Ac-HH3 level in human THP-1 cells at 1.1 to 3.3 uM measured after 24 hrs by Western blot analysis; type: functional, cell-based; settings: dose 1.1-3.3 µM
# In short: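 THP-1 cells were exposed to the compound at the indicated concentrations for 24 h, then immunoblotted for Ac-HH3, Ac-SMC3, Ac-tubulin and HDAC8 with GAPDH as loading control. Band intensities were quantified and normalized to the DMSO-treated group. Data are mean ± SEM of two independent experiments, analysed by one-way ANOVA against DMSO.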
# [33] = system: Jurkat; test: Effect on Ac-tubulin level in human Jurkat cells at 0.33 to 0.11 uM incubated for 6 hrs by Western blot analysis; type: functional, cell-based; settings: dose 0.33-0.11 µM
# In short: (§2)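 Cells were exposed to the compound for 6 h. Acetylated tubulin was detected by Western blot, with GAPDH as the loading control.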
# [34] = system: HCT-116; test: Effect on Ac-tubulin level in human HCT-116 cells at 0.33 to 0.11 uM incubated for 6 hrs by Western blot analysis; type: functional, cell-based; settings: dose 0.33-0.11 µM; in short: as §2
# [35] = system: Jurkat; test: Upregulation of Ac-HH3 level in human Jurkat cells incubated for 6 hrs by Western blot analysis; type: functional, cell-based; in short: as §1
# [36] = system: HCT-116; test: Upregulation of Ac-HH3 level in human HCT-116 cells incubated for 6 hrs by Western blot analysis; type: functional, cell-based; settings: dose 0.004-3.3 µM
# In short: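 HCT116 cells were incubated with graded concentrations for 6 h. Ac-HH3 was detected by Western blot with GAPDH as the loading control, then quantified by densitometry and normalized to DMSO-treated cells. Data are mean ± SEM of two independent experiments, compared against DMSO by one-way ANOVA.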
# [37] = system: Jurkat; test: Upregulation of Ac-HH3 level in human Jurkat cells at 0.4 to […] uM incubated for 24 hrs by Western blot analysis; type: functional, cell-based; settings: dose 0.4-33.3 µM
# [38] = system: Jurkat; test: Upregulation of Ac-HH4 level in human Jurkat cells at 0.4 to […] uM incubated for 24 hrs by Western blot analysis; type: functional, cell-based; settings: dose 0.4-33.3 µM
smiles,measurement,setting,value
CC(C)(C)OC(=O)CN1CCC(c2ccc(NC3CCC(=O)NC3=O)cc2)CC1 (centres undefined),pIC50,[1],< 4.48
same,viability at 10 µM,[2],73.2%
same,pIC50,[3],< 4.48
same,pIC50,[4],< 4.48
same,pIC50,[5],< 4.48
same,Activity,[6],3.33%
same,Activity,[7],19.6%
same,Activity,[8],inactive
same,Activity,[9],inactive
same,Activity,[10],3.87%
Nc1ccccc1NC(=O)c1ccc(CNC(=O)OCc2cccnc2)cc1 [ENTINOSTAT],pIC50,[11],5.64
O=C(CCCCCCC(=O)Nc1ccccc1)NO,Activity,[12],Active
same,Activity,[13],Active
same,Activity,[14],Active
same,Activity,[15],Active
same,Activity,[16],Active
same,Activity,[17],Active
same,Activity,[18],inactive
same,Activity,[19],Active
CCCCCCN(NC(=O)c1ccc(CNC(=O)CN2CCC(c3ccc(NC4CCC(=O)NC4=O)cc3)CC2)cc1)C(=O)OC(C)(C)C (centres undefined),Activity,[20],inactive
CCCCCCNNC(=O)c1ccc(CNC(C)=O)cc1,Activity,[21],19.6%
same,Activity,[22],inactive
same,Activity,[23],inactive
same,Activity,[24],Active
same,Activity,[25],inactive
same,Activity,[26],Active
same,Activity,[27],3.33%
same,viability at 10 µM,[28],73.2%
same,Activity,[29],3.87%
same,Activity,[18],inactive
same,Activity,[30],inactive
same,Activity,[31],inactive
CCCCCCNNC(=O)c1ccc(CNC(=O)CN2CCC(c3ccc(NC(C)=O)cc3)CC2)cc1,Activity,[32],Active
same,Activity,[33],inactive
same,Activity,[34],inactive
same,Activity,[35],Dose-Dependent Effect
same,Activity,[36],Dose-Dependent Effect
COc1ccc(Cn2ccc3ccc(C(=O)NO)cc32)cc1,Activity,[37],inactive
same,Activity,[38],inactive

# — ChEMBL document CHEMBL5584302, “Exploration of Hydrazide-Based HDAC8 PROTACs for the Treatment of Hematological Malignancies and Solid Tumors” (J Med Chem, 2024)
